Measurements published in ChEMBL document CHEMBL1151775, “Inhibition of aquaporin 4 by antiepileptic drugs” (Bioorg Med Chem, 2009).
pIC50: −log10 of the molar value.

Legend:
Format in all cases: cell-based
Oocyte [1] = experiment: Inhibition of human aquaporin 4 M23 isoform expressed in Xenopus laevis oocytes at 20 uM
Summary of the method: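 Oocytes injected with 30 nL hAQP4b cRNA (0.1 µg/µL) or water sham, cultured 48 h at 18 C in MBS. Exposure to 20 µM compound (0.1% DMSO) for 2 h, then hypotonic challenge by dilution with buffer-free solution of matching inhibitor/DMSO. Oocyte area imaged each 60 s for 4 min, converted to volume. Osmotic permeability-based percent inhibition versus blank and sham; single-tail ANOVA, P < 0.05.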

[2] = (§1) Inhibition of human aquaporin 4 M23 isoform expressed in Xenopus laevis oocytes; conditions: oocyte
Summary of the method: (§2)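 hAQP4b cRNA (0.1 µg/µL, 30 nL) or water (sham) injected into oocytes, kept 48 h at 18 C in MBS. Oocytes preincubated 2 h with ligand at 0.1, 1, 5, 10, 20 or 100 µM, 0.1% DMSO final, then diluted with buffer-free hypotonic solution. Swelling imaged every 60 s up to 4 min; n = 5 oocytes. Percent inhibition relative to blank and sham Pf fit sigmoidally for apparent IC50.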

Oocyte [3] = experiment: as §1; summary of the method: as §2

In the case of `O=C1NC(=O)C(c2ccccc2)(c2ccccc2)N1` [PHENYTOIN], the inhibition (Oocyte [1]) was 58%, the pIC50 [2] was 5.01 and the Imax (Oocyte [3]) was 60%.
Compound `NC(=O)N1c2ccccc2CC(=O)c2ccccc21` has an inhibition (Oocyte [1]) of 33%.
Compound `Nc1nnc(-c2cccc(Cl)c2Cl)c(N)n1` [LAMOTRIGINE] has an inhibition (Oocyte [1]) of 54%, a pIC50 [2] of 5.09 and an Imax (Oocyte [3]) of 64%.
`CC1(C)O[C@@H]2[C@@H](CO[C@@]3(COS(N)(=O)=O)OC(C)(C)O[C@@H]23)O1` [TOPIRAMATE] showed an inhibition (Oocyte [1]) of 67%, a pIC50 [2] of 5.00 and an Imax (Oocyte [3]) of 75%.
`CC(=O)Nc1nnc(S(N)(=O)=O)s1` [ACETAZOLAMIDE] gave an inhibition (Oocyte [1]) of 78%, a pIC50 [2] of 6.07 and an Imax (Oocyte [3]) of 86%.
In the case of `CCCC(CCC)C(=O)O`, the inhibition (Oocyte [1]) was 40%.
`NS(=O)(=O)Cc1noc2ccccc12` [ZONISAMIDE] gave an inhibition (Oocyte [1]) of 48%, a pIC50 [2] of 5.48 and an Imax (Oocyte [3]) of 48%.
With `NC(=O)N1c2ccccc2C2OC2c2ccccc21` (stereo not drawn) the inhibition (Oocyte [1]) was 40%.
